# Compound activity (PubChem BioAssay)
# thrombin 1536 = inhibitors of human thrombin; P00734; alpha-thrombin, Boc-VPR-AMC fluorogenic substrate cleavage; actives 0.26% (n = 220,000); inhibition, % at 5 µM;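 active = inhibition at or above 40%; inactive = inhibition below 40%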;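 note: 0% = enzyme with no compound and 100% = wells without enzyme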
#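 Material: Human alpha-thrombin protein | Buffer or medium: pH 7.5 Tris-saline with Tween 20 | Reagent: Boc-VPR-AMC substrate, 15 µM final | Schedule: Reaction at ambient temperature | Detection: AMC fluorescence at 355 nm excitation and 460 nm emission | Evaluation: Percent inhibition scaled between no-compound controls and no-enzyme blanks | Controls: no-compound enzyme wells and no-enzyme blanks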
# FXIIa inh 1536 = inhibitors of human coagulation factor XIIa; AID 800; actives 0.3% (n = 220,000); purified FXIIa, Boc-QGR-AMC fluorogenic substrate, 2 h; inhibition, % at 5 µM; P00748; in the data active = inhibition above about 40%;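 note: 0% = enzyme with no compound and 100% = blank without enzyme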
# Wee1 degr inh = human Wee1 degradation inhibition, primary screen; AID 1321; reporter increase, % at 5 µM; actives 1.2% (n = 220,000); HeLa Luc-Wee1K328M stability, luciferase luminescence; 100% = proteasome inhibitor MG132 effect;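 active = activation above the mean of all tested compounds plus 3 SD, set per screening run, cut at about 8.8% in these data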;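 note: cells exposed to compound for 20 h before luminescence read; 0% = DMSO alone and 100% = MG132 at 30 µM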
# KLK5 inh = inhibitors of human kallikrein 5; AID 873; inhibition, % at 5 µM; actives 0.59% (n = 210,000); Q9Y337; recombinant hK5, fluorogenic AMC substrate cleavage;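 active = inhibition of 40% or more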;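 note: 0% = enzyme controls without compound and 100% = no-enzyme blanks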
# Target sequence (Q9Y337 67-293 limits assumed): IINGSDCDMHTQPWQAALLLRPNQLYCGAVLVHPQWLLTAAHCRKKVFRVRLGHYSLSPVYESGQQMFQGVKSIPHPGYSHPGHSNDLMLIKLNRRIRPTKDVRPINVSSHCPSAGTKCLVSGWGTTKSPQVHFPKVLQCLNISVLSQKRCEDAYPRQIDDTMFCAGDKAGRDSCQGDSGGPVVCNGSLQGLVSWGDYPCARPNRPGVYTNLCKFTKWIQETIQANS
# FXIa inh = factor XIa (human) inhibition; purified FXIa, Boc-Glu-Ala-Arg-AMC fluorogenic substrate; inhibition, % at 5 µM; actives 0.14% (n = 220,000);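 active = inhibition of at least 40%; inactive = inhibition below 40%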;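 note: fluorescence of freed AMC excited at 355 nm; 0% = enzyme without compound and 100% = no enzyme blank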
# Platelet DG rel = modulates dense granule release in human platelets; AID 1663; human platelet-rich plasma, SFLLRN dense granule ATP release, luminescence; actives 0.22% (n = 300,000); inhibition, %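 (compounds screened at 7.5 µM in platelet-rich plasma)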;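 active = mean replicate score, as percent of positive control, at or above 50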
# * hit, by the source's call; . = no result shown. Hits are enriched below; roughly 1.8% of the tested compounds scored in any of these assays.
SMILES,thrombin 1536,FXIIa inh 1536,Wee1 degr inh,KLK5 inh,FXIa inh,Platelet DG rel
O=C1/C(=C/c2ccccn2)SC(=S)N1Cc1ccccc1,-1.1,5.5,10.9*,-5.0,-0.3,-3.8
O=C(O)c1cc2ccccc2c(N=Nc2cccnc2)c1O,.,.,.,.,.,-10.9
O=C(CCn1c(=S)[nH]c2ccccc2c1=O)NCCc1ccc(Cl)cc1,-5.6,12.4,-1.1,-1.6,-1.3,-3.0
C=CCN=C1NN=C(c2ccc3c(c2)OCCO3)CS1,-7.3,3.1,-1.6,-1.6,-5.2,9.7
N/C(=N\OC(=O)c1ccc2ccccc2c1)c1ccccn1,-0.7,6.0,-4.9,10.9,2.8,66.0*
COc1cccc(CNS(=O)(=O)c2ccc3c(c2)CCN3C(=O)C2CC2)c1,2.4,14.1,9.2*,.,2.9,2.1
Cc1nc(-c2ccccc2OC(F)(F)F)[nH]c(=O)c1Cl,-11.3,-0.1,9.2*,-14.2,-3.1,-10.0
CCOC(=O)c1sc(NC(=S)NC(=O)C23CC4CC(CC(C4)C2)C3)cc1C,6.5,-0.1,9.4*,-5.4,6.0,-0.2
Cc1[nH]cnc1C(=O)N/N=C/c1c(Cl)cccc1Cl,.,.,.,.,.,72.0*
O=C(NC1CCCCC1)C1CCN(c2nnnn2-c2ccccc2)CC1,81.8*,20.8,0.9,27.6,27.1,-5.1
Cc1c(CC(=O)N2C[C@H]3C[C@@H](C2)c2cccc(=O)n2C3)c(=O)oc2cc3occ(C(C)(C)C)c3cc12,.,.,.,.,.,-1.8
Cc1cccc(Nc2c([N+](=O)[O-])cc(C(=O)N3CC(=O)Nc4ccccc43)cc2[N+](=O)[O-])c1,-6.3,4.4,-2.6,-7.3,3.8,-2.6
Cc1ccc(S(=O)(=O)CCC(=O)OCc2ccc(Cl)cc2)cc1,18.0,29.0,3.6,52.6*,16.4,-5.3
Cc1ccc(S(=O)(=O)n2nc(-c3cccnc3)nc2N)cc1,3.7,18.3,1.8,-12.0,7.8,5.2
CCOc1ccc(NC(=O)CSc2ncn[nH]2)c([N+](=O)[O-])c1,-8.7,10.5,0.0,-9.0,0.0,-10.6
COC(=O)CC1C(=O)NCCN1C(=S)Nc1cccc(C(F)(F)F)c1 (stereo not drawn),-12.0,6.6,4.2,0.0,-4.7,0.8
CC(=O)N1c2ccccc2N2C(c3c(C)c(C)cc(C)c3C)=NON12,47.2*,6.0,-2.0,-3.7,0.4,.
CN(C)c1ccc(C2N(C(=O)N3CCOCC3)CCN2S(=O)(=O)c2ccccc2)cc1 (stereo not drawn),3.0,17.6,-1.4,5.4,4.7,2.3
O=C(NC1CCCCC1)C(c1ccccc1F)N(Cc1ccco1)C(=O)c1ccccn1 (stereo not drawn),.,.,.,.,.,10.3
Cn1c(=O)c2c(nc(NCc3ccco3)n2C/C=C/c2ccccc2)n(C)c1=O,-3.6,5.2,.,-11.3,-0.3,74.0*
COc1ccc(O)c(/C=N/NC(=O)c2cc(=O)[nH]c3ccccc23)c1,19.6,66.0*,1.5,13.9,36.9,4.2
CCn1c(C(=O)N2CCC(C(=O)NCCCSC3CCCCC3)CC2)cc2sccc21,-1.6,12.0,-0.6,-7.6,-1.7,69.4*
CN(c1ncc(C(F)(F)F)cc1Cl)N1C(=O)c2cccc(N)c2C1=O,-1.8,8.3,10.2*,2.6,1.7,7.4
CC(=O)c1cccc(NC(=O)C(C)N(C)CC(=O)Nc2ccc(Cl)cc2)c1 (stereo not drawn),-7.5,0.8,3.5,4.4,2.0,5.7
CCCC1C(C#N)=C(N)Oc2cc(C)n(C)c(=O)c21 (stereo not drawn),-7.6,-1.0,-1.1,-2.9,-6.4,-1.0
SMILES,thrombin 1536,FXIIa inh 1536,Wee1 degr inh,KLK5 inh,FXIa inh,Platelet DG rel
Cc1ccc(CN2CCNC(=O)C2CC(=O)NC2CCCCCC2)o1 (stereo not drawn),-5.1,3.0,-0.9,.,-3.2,0.8
CC1C(=O)C(C)C(c2cccc(Br)c2)NC1c1cccc(Br)c1 (stereo not drawn),.,.,.,.,.,2.0
CC1CCCN(c2ccc(C(=O)NCC3CCCO3)cn2)C1 (stereo not drawn),-9.3,15.0,9.6*,-20.3,-5.2,2.2
O=C(C1CCCN(CCCc2ccccc2)C1)N1CCCCCC1 (stereo not drawn),-5.7,-2.9,-2.9,-17.1,-4.0,1.3
CC(C)(C)C(=O)CNCC(=O)C(C)(C)C,-12.9,4.9,2.3,4.6,-3.4,0.0
CC(C)(C)c1ccc(SCCc2cccnc2)cc1,-0.5,6.1,-1.6,-9.0,4.6,11.3
CC(C)Oc1ccc(C2CC(=O)N(Nc3ccc([N+](=O)[O-])cc3[N+](=O)[O-])C2=O)cc1 (stereo not drawn),-3.3,6.6,0.6,0.5,-1.0,-4.2
COc1cccc(NC(=O)C(=S)NC2CCCCC2)c1,-2.7,8.7,9.7*,-3.0,-2.8,-1.1
CCOC(=O)c1cccc(COC(=O)c2cccc(-c3nnc(-c4ccccc4)o3)c2)c1,-5.5,11.5,9.7*,-12.3,11.0,-5.3
